For assay [1], the target named is 5-hydroxytryptamine receptor 2A (Rattus norvegicus) (UniProt P14842). In words: Displacement of [3H]ketanserin from 5HT2A receptor in rat cortex membrane at 10^-6 M by radioligand binding assay. The assay is classed as cell membranes. Put shortly: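 Single-point screen at 1 µM, reported as % inhibition of [3H]-ketanserin (88.0 Ci/mmol) binding. Non-specific binding was defined with 1 µM methysergide. Compounds inhibiting at least 85% went on to full competition.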
A general note: In a radioligand displacement assay an active substance lowers the binding of a labelled ligand.

The target of assay [2] is T1, 5-hydroxytryptamine receptor 1A (Rattus norvegicus) (UniProt P19327).
T1 sequence (whole entry): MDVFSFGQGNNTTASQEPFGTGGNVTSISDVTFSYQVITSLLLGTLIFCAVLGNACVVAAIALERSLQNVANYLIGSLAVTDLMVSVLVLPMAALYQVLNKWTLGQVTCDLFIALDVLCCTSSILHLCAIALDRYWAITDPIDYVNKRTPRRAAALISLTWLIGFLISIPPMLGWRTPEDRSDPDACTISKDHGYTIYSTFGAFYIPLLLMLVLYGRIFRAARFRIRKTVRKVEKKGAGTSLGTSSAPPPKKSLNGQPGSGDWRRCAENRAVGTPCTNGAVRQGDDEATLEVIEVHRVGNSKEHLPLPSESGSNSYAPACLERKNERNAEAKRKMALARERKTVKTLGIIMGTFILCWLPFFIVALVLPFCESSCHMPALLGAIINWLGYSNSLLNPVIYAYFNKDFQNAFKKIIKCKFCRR
In words: Displacement of [3H]8-OH-DPAT from 5HT1A receptor in rat hippocampal membrane at 10^-6 M by radioligand binding assay. In kind it is cell membranes. The following applies: Hippocampus. In short, it runs like this: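 Single-point screen at 1 µM on rat hippocampal membranes, reported as % inhibition of [3H]-8-OH-DPAT (170 Ci/mmol) binding. Non-specific binding was defined with 10 µM 5-HT. Compounds inhibiting at least 85% went on to full competition.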

In assay [3] the target is 5-hydroxytryptamine receptor 7 (Homo sapiens, UniProt P34969). The assay is described as follows: Displacement of [3H]-5-CT from human 5-HT7b receptor expressed in HEK293 cells by radioligand binding assay. In kind it is cell-based. Put shortly:
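Membranes from HEK-293 cells stably expressing human 5-HT7b receptor, with [3H]-5-CT (93.0 Ci/mmol) as radioligand. Full competition used 7–9 concentrations of test compound, each run in triplicate. Ki was derived from the inhibition.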

Assay [4] concerns the target T2, 5-hydroxytryptamine receptor 1A (Rattus norvegicus, UniProt P19327).
T2 sequence (P19327 whole entry): T1 sequence (whole entry)
In words: Displacement of [3H]8-OH-DPAT from 5HT1A receptor in rat hippocampal membrane by radioligand binding assay. In kind it is cell membranes, Hippocampus. In short, it runs like this: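 Rat hippocampal membranes were incubated with [3H]-8-OH-DPAT (170 Ci/mmol), with 10 µM 5-HT for non-specific binding. Competition used 7–9 test concentrations, each in triplicate, to give Ki. Values are means of three experiments run in triplicate.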

A value given as a limit tells only on which side of the number the result lay.

Sequence of 5-hydroxytryptamine receptor 7 (P34969 whole entry): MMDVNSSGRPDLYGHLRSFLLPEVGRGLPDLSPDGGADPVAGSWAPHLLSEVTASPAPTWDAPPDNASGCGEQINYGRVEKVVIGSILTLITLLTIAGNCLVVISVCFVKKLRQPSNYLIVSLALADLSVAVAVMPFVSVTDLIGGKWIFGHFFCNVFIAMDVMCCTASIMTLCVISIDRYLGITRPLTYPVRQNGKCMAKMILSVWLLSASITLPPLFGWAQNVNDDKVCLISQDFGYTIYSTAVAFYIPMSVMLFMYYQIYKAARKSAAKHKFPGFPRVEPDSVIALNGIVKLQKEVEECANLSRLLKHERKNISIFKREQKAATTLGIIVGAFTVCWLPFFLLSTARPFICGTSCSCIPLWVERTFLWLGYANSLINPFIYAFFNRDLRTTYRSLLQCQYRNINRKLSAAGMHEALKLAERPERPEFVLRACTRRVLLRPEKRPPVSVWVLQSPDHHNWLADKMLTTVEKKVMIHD
Sequence of 5-hydroxytryptamine receptor 2A (Rattus norvegicus) (P14842 whole entry): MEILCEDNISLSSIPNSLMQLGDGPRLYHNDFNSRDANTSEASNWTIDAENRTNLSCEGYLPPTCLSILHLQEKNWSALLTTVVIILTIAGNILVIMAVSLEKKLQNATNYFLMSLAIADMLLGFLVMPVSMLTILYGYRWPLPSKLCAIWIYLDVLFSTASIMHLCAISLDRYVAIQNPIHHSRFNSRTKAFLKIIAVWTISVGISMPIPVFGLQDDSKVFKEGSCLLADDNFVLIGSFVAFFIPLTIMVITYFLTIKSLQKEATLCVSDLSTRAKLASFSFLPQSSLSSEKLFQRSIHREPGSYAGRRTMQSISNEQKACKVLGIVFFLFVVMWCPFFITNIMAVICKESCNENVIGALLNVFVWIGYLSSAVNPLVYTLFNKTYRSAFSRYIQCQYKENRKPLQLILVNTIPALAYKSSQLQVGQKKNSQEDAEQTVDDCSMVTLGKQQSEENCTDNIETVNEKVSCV

One may read the inhibition as the change of the read-out against control, counted positive when it falls. Read a low inhibition as little suppression. As to `COc1ccc(N2CCN(CCn3cnc4c(cnc5ccccc54)c3=O)CC2)cc1`, the results for the inhibition in assay [1] and in assay [2] were 28% and 6%, respectively.
For `Cc1ccc2ncc3c(=O)n(CCCN4CCN(c5ccc(F)cc5)CC4)cnc3c2c1`, the values for the inhibition in assay [1] and in assay [2] were 39% and 67%, respectively.
One may read the Ki as a measure of affinity in units of concentration, obtained from inhibition or displacement. The low end stands for tighter binding, the high end for weaker binding. For the compound `O=c1c2cnc3ccccc3c2ncn1CCCCN1CCN(c2ccc(Cl)cc2)CC1`, the inhibition amounted to 79% in assay [1] and 54% in assay [2]. In assay [3], this compound came in with a Ki of 328 nM.
With `Cc1ccc2ncc3c(=O)n(CCCN4CCN(c5cccc(Cl)c5)CC4)cnc3c2c1`, the inhibition is 44% in assay [1] and 77% in assay [2].
As to `COc1ccccc1N1CCN(CCn2cnc3c(cnc4ccccc43)c2=O)CC1`, the inhibition came out at 36% in assay [1] and 93% in assay [2]. Besides, affinity in assay [4] was put at a Ki of 42 nM.
Taken in the same sequence, the figures for `O=c1c2cnc3ccccc3c2ncn1CCN1CCN(c2ccccc2Cl)CC1` were 17%, 90% and 78 nM.
Consider `Cc1ccc2ncc3c(=O)n(CCCN4CCN(c5ccccc5)CC4)cnc3c2c1`, for which the results for the inhibition in assay [1] and in assay [2] were 28% and 86%, respectively. Affinity in assay [4] was put at a Ki of 128 nM.
Consider `COc1ccccc1N1CCN(CCCn2cnc3c(cnc4cc(C)ccc43)c2=O)CC1`, for which the inhibition worked out at 18% in assay [1] and 92% in assay [2]. The compound further showed a Ki in assay [4] of 31 nM.
The like results for `O=c1c2cnc3ccccc3c2ncn1CCCN1CCN(c2ccccc2)CC1` were, in that order, 66%, 95% and 47 nM.
Take `Cc1ccccc1N1CCN(CCCn2cnc3c(cnc4ccccc43)c2=O)CC1`: the inhibition in assay [1] was 32%; in assay [2], 81%.
Turning to `O=c1c2cnc3ccccc3c2ncn1CCN1CCN(c2cccc(C(F)(F)F)c2)CC1`, the values for the inhibition in assay [1] and in assay [2] were 36% and 89%, respectively. The compound further gave a Ki in assay [4] of 160 nM.
For the compound `COc1ccccc1N1CCN(CCCn2cnc3c(cnc4ccccc43)c2=O)CC1`, the inhibition came out at 8% in assay [1] and 97% in assay [2]. This compound also yielded a Ki in assay [4] of 20 nM.
`O=c1c2cnc3ccccc3c2ncn1CCN1CCN(c2ccc(F)cc2)CC1`: the inhibition came to 14% in assay [1] and 40% in assay [2].
Take `O=c1c2cnc3ccccc3c2ncn1CCCN1CCN(c2ccccc2F)CC1`: the inhibition was 27% in assay [1] and 92% in assay [2]. The compound further yielded a Ki in assay [4] of 55 nM.
With `Cc1ccc2ncc3c(=O)n(CCCCN4CCN(c5ccc(F)cc5)CC4)cnc3c2c1`, the inhibition in assay [1] was found to be 56%; in assay [2] it was 72%.
Regarding `COc1ccccc1N1CCN(CCn2cnc3c(cnc4cc(C)ccc43)c2=O)CC1`, the figures for the inhibition in assay [1] and in assay [2] were 19% and 96%, respectively. Also, the inhibition constant Ki in assay [4] turned out to be 14 nM.
The like results for `COc1ccccc1N1CCN(CCCCn2cnc3c(cnc4cc(C)ccc43)c2=O)CC1` were, in that order, 43%, 99% and 20 nM.
Regarding `Cc1ccc2c(c1)ncc1c(=O)n(CCCN3CCN(c4cccc(Cl)c4)CC3)cnc12`, the inhibition in assay [1] is 40%; in assay [2], 73%.
The like results for `O=c1c2cnc3ccccc3c2ncn1CCN1CCN(c2ccc(-c3ncccn3)cc2)CC1` were, in that order, 29% and 10%.
Take `O=c1c2cnc3ccccc3c2ncn1CCCCN1CCN(c2ccc(F)cc2)CC1`: the inhibition in assay [1] worked out at 82%; in assay [2] it was 75%. The inhibition constant (Ki) in assay [3] came out at 404 nM.
On to `COc1cccc(N2CCN(CCCn3cnc4c(cnc5ccccc54)c3=O)CC2)c1`, for which the inhibition in assay [1] was 26%; in assay [2], 89%. Moreover, the Ki in assay [4] was found to be 120 nM.
Turning to `O=c1c2cnc3ccccc3c2ncn1CCCN1CCN(c2ccccc2Cl)CC1`, the inhibition in assay [1] was determined as 41%; in assay [2], 87%. The Ki in assay [4] was determined as 93 nM.
As to `O=c1c2cnc3ccccc3c2ncn1CCN1CCN(c2ccccc2F)CC1`, the inhibition in assay [1] came to 25%; in assay [2], 47%.
The like results for `O=c1c2cnc3ccccc3c2ncn1CCCN1CCN(c2ccc(Cl)cc2)CC1` were, in that order, 67% and 42%.
Turning to `Cc1ccc2c(c1)ncc1c(=O)n(CCN3CCN(c4cccc(C(F)(F)F)c4)CC3)cnc12`, the inhibition in assay [1] was determined as 8%; in assay [2], 88%. The same compound showed an inhibition constant (Ki) in assay [4] of 241 nM.
The like results for `Cc1ccc2c(c1)ncc1c(=O)n(CCCCN3CCN(c4cccc(Cl)c4)CC3)cnc12` were, in that order, 62%, 85% and 172 nM.
Take `O=c1c2cnc3ccccc3c2ncn1CCN1CCN(c2ccccc2)CC1`: the inhibition in assay [1] worked out at 26%; in assay [2], 66%.
`COc1ccc(N2CCN(CCCn3cnc4c(cnc5ccccc54)c3=O)CC2)cc1`: the inhibition was 23% in assay [1] and 0% in assay [2].
On to `COc1ccc(N2CCN(CCn3cnc4c(cnc5cc(C)ccc54)c3=O)CC2)cc1`, for which the inhibition in assay [1] and in assay [2] was 9% throughout.
For the compound `Cc1ccc2ncc3c(=O)n(CCN4CCN(c5cccc(C(F)(F)F)c5)CC4)cnc3c2c1`, the values for the inhibition in assay [1] and in assay [2] were 8% and 82%, respectively.
On to `COc1ccc(N2CCN(CCn3cnc4c(cnc5ccc(C)cc54)c3=O)CC2)cc1`, for which the inhibition in assay [1] came to 4%; in assay [2], 5%.
With `COc1ccccc1N1CCN(CCCCn2cnc3c(cnc4ccc(C)cc43)c2=O)CC1`, the values for the inhibition in assay [1] and in assay [2] were 48% and 99%, respectively. The affinity in assay [4], expressed as Ki, was 8 nM.
The like results for `Cc1ccc2ncc3c(=O)n(CCCCN4CCN(c5cccc(Cl)c5)CC4)cnc3c2c1` were, in that order, 57%, 91% and 67 nM.
The like results for `O=c1c2cnc3ccccc3c2ncn1CCN1CCN(c2cccc(Cl)c2)CC1` were, in that order, 22%, 93% and 55 nM.
With `COc1ccccc1N1CCN(CCn2cnc3c(cnc4ccc(C)cc43)c2=O)CC1`, the inhibition worked out at 11% in assay [1] and 88% in assay [2]. In assay [4], this compound came in with a Ki of 82 nM.
The like results for `O=c1c2cnc3ccccc3c2ncn1CCCN1CCN(c2ccc(F)cc2)CC1` were, in that order, 73%, 85% and 129 nM.
`COc1ccc(N2CCN(CCCCn3cnc4c(cnc5ccccc54)c3=O)CC2)cc1`: the inhibition in assay [1] is 48%; in assay [2], 11%. The Ki in assay [3] was greater than 10000 nM.
As to `COc1ccccc1N1CCN(CCCn2cnc3c(cnc4ccc(C)cc43)c2=O)CC1`, the inhibition in assay [1] was found to be 5%; in assay [2], 93%. Also, the affinity in assay [4] corresponds to a Ki of 26 nM.
Taken in the same sequence, the figures for `Cc1ccccc1N1CCN(CCn2cnc3c(cnc4ccccc43)c2=O)CC1` were 34%, 84% and 514 nM.
Taken in the same sequence, the figures for `Cc1ccc2c(c1)ncc1c(=O)n(CCCN3CCN(c4ccccc4)CC3)cnc12` were 44%, 86% and 125 nM.
Regarding `Cc1ccc2ncc3c(=O)n(CCCCN4CCN(c5ccccc5F)CC4)cnc3c2c1`, the inhibition in assay [1] was determined as 34%; in assay [2] it was 94%. Also, in assay [4], the Ki worked out at 97 nM.
On to `Cc1ccc2c(c1)ncc1c(=O)n(CCCCN3CCN(c4ccc(F)cc4)CC3)cnc12`, for which the inhibition worked out at 57% in assay [1] and 60% in assay [2].
The like results for `COc1cccc(N2CCN(CCn3cnc4c(cnc5ccccc54)c3=O)CC2)c1` were, in that order, 11% and 82%.
Taken in the same sequence, the figures for `Cc1ccc2c(c1)ncc1c(=O)n(CCCN3CCN(c4ccc(F)cc4)CC3)cnc12` were 45% and 68%.
The like results for `O=c1c2cnc3ccccc3c2ncn1CCN1CCN(c2ccc(Cl)cc2)CC1` were, in that order, 4% and 11%.
Regarding `O=c1c2cnc3ccccc3c2ncn1CCCN1CCN(c2cccc(Cl)c2)CC1`, the inhibition is 63% in assay [1] and 91% in assay [2]. In assay [4], this compound gave an inhibitory constant (Ki) of 80 nM.
For `O=c1c2cnc3ccccc3c2ncn1CCCN1CCN(c2cccc(C(F)(F)F)c2)CC1`, the inhibition was 44% in assay [1] and 85% in assay [2]. In assay [4], this compound yielded a Ki of 243 nM.
In the case of `Cc1ccc2c(c1)ncc1c(=O)n(CCCCN3CCN(c4ccccc4F)CC3)cnc12`, the inhibition in assay [1] is 45%; in assay [2] it was 90%. This compound came in with an inhibitory constant (Ki) in assay [4] of 83 nM.
